TRPC4 agonist – activators of mouse TRPC4 channel, primary screen, Fluo4 calcium, HEK293 TRPC4beta/mu-opioid cells | B-score at 10 µM | Fluo4 calcium fluorescence; hits give high values | 310,000 compounds, 0.49% hits | AID 2237, 2010 | Short transient receptor potential channel 4 (Mus musculus), Q9QUQ5;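 active means B-score above 5 SD of library B-scores, and initial fluorescence ratio not above library mean plus 5 SD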;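 further: positive B-score marks a calcium rise read as TRPC4 activation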
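Assay system: HEK293 stable line with TRPC4beta plus mu-opioid receptor. Times: dye 45 min RT, read 110 s. Measured by: kinetic Fluo4 calcium fluorescence. Measure: B score of integrated ratio. Controls: assay buffer as low control, maximal DAMGO as high control.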
TRPC4 inh – inhibitors of mouse TRPC4 channel, primary screen, Fluo4 calcium, HEK293 TRPC4beta/mu-opioid cells. Short transient receptor potential channel 4 (Mus musculus), Q9QUQ5. 300,000 compounds, 0.39% hits. DAMGO-evoked Fluo4 calcium flux; hits give low values. B-score at 10 µM;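 active means B-score over 3 SD under the library average, no early fluorescence shift, positive overall ratio signal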
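Assay system: HEK293 cells with stable TRPC4beta plus mu-opioid receptor expression. Dosing: single dose. Measured by: Fluo4 Ca2+ flux fluorescence. Also added: DAMGO in two steps, submaximal then maximal. Read-out: B score from integrated Fluo4 fluorescence ratio.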
TRPC6 activator – mouse TRPC6 channel activators, primary screen, cell-based, HEK293, membrane potential dye; B-score at 10 µM; 310,000 compounds, 0.13% hits; AID 2550, 2010; Short transient receptor potential channel 6 (Mus musculus), Q61143; HEK293-TRPC6 membrane potential dye fluorescence; hits give high values;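 active means B-score of the integrated fluorescence ratio above library mean plus 3 SD, and starting fluorescence ratio within library mean plus 5 SD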;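 further: higher score means more depolarization so channel activation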
Target sequence (Q61143 whole entry, looked up): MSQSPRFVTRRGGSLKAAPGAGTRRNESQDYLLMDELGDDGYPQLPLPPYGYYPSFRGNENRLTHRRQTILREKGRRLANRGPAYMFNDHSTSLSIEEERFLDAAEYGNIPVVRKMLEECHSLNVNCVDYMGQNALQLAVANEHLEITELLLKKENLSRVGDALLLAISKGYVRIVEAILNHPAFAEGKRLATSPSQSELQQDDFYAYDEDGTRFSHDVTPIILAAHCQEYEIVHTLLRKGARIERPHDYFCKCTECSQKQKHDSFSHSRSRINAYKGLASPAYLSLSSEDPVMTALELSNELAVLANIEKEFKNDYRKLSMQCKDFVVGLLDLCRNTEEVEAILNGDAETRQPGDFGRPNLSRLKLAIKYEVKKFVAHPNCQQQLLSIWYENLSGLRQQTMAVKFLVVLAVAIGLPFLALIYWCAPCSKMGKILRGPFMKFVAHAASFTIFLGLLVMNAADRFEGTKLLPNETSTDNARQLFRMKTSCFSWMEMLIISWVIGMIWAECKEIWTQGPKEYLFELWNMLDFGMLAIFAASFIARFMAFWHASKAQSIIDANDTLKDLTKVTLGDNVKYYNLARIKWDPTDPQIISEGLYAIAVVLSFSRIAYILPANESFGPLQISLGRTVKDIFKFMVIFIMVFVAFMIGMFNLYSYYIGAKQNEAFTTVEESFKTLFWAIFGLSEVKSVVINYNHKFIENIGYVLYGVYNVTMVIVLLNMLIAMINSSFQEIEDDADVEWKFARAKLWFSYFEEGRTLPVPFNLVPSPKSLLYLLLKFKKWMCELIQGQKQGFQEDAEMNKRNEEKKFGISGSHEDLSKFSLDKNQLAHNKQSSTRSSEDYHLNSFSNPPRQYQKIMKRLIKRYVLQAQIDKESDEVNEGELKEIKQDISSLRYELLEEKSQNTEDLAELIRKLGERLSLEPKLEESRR
TRPC4 potent – positive allosteric modulators of TRPC4, primary screen, cell-based, mouse TRPC4beta, HEK293 mu-opioid, Fluo-4 calcium; DAMGO EC20, Fluo-4 Ca2+ flux; hits give high values; B-score at 10 µM; 310,000 compounds, 0.42% hits;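 active means B-score of calcium response area above 5 SD of library B-scores, with initial fluorescence ratio within 5 SD of library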
TRPC6 inhibitor – mouse TRPC6 channel inhibitors, primary screen, cell-based, HEK293, membrane potential dye; AID 2553, 2010; ACh-evoked depolarization; hits give low values; 310,000 compounds, 1.1% hits; B-score at 10 µM;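 active means B-score under library mean minus 3 SD, initial fluorescence not abnormally high, positive integrated signal ratio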;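 further: B-score derived from integrated fluorescence ratio over the kinetic read; more negative B-score means stronger inhibition of depolarization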
Each line names hits and unclear results; the compound was inactive in the other large screens. Only some compounds are listed: those with a hit (about 2.3% of all), similar ones and a draw of the others.

CC1CC(C)CN(CCCNC(=O)c2ccc3c(SCC(=O)O)c4c(nc3c2)CCC4)C1 (stereo not drawn)	TRPC4 agonist 76
COC(=O)c1ccc(NC(=O)C2CCCN(S(C)(=O)=O)C2)cc1 (stereo not drawn)	none
CC(C)(C)c1ccc(/C=C(\C#N)C(=O)NCCN2CCOCC2)cc1	none
OCCN1CCN(C2CCC(c3ccc(F)cc3)c3ccc(F)cc32)CC1 (stereo not drawn)	TRPC4 potent 13
O=C(NNC(=S)NC(=O)c1ccccc1[N+](=O)[O-])c1ccc(Cl)cc1Cl	TRPC4 agonist 49
CCn1c(=O)c(C(=O)NNC(=O)c2ccccc2F)c(O)c2ccccc21	TRPC4 agonist 114
CCOC(=O)Cn1c(=O)oc2cc(S(=O)(=O)N3CCC(N4CCCCC4)CC3)ccc21	TRPC4 potent 11
O=C(NCc1cccnc1)Nc1cccc(Cl)c1Cl	none
COCCCn1c(=N)c(C(=O)NCC2CCCO2)cc2c(=O)n3ccccc3nc21 (stereo not drawn)	none
O=C1C=CC(=O)N1c1ccc(Sc2ccc([N+](=O)[O-])cc2)cc1	none
COc1ccc(C2=Nn3c(nnc3-c3cc(C)[nH]n3)SC2)cc1	none
C1CCN(c2nc(N3CCCCC3)nc(N3CCNCC3)n2)CC1	TRPC4 potent 22
Cc1ccc(-c2nc(C#N)c(N3CCC(C(N)=O)CC3)o2)cc1	none
COc1ccc(C(=O)OCCc2sc[n+](CC(=O)c3ccccc3)c2C)cc1	TRPC6 inhibitor -5.26
CC1CCCN(C(=O)NC2CC(=O)N(c3ccc4c(c3)OCCO4)C2)C1 (stereo not drawn)	none
C(=N\c1nc2ccccc2[nH]1)/c1cccs1	TRPC4 agonist 54
CCOC(=O)C1(CCOc2ccccc2)CCN(Cc2ccc(CO)o2)CC1	none
CCn1ccnc1CNC(=O)c1ccc2oc(CCCc3ccccc3)nc2c1	TRPC4 inh -6
COc1ccc(Cn2nnnc2C(c2cc3cccc(C)c3[nH]c2=O)N2CCN(C)CC2)cc1 (stereo not drawn)	TRPC4 agonist 98
Cc1ccc(S(=O)(=O)N(C)C)cc1NC(=S)N(C)C1CCN(C)CC1	none
C[C@@H]1CC=C[C@H]2[C@H]1C(=O)N(Cc1ccccc1)[C@H]2c1ccc(-c2cc3ccccc3s2)cc1F	none
Nc1cc(=O)nc(SCC(=O)N2CCN(c3ccccc3)CC2)n1-c1ccc(F)cc1	TRPC4 inh -6
O=C(Nc1ccccc1Oc1cccnc1)C1CCCN(Cc2ccccc2O)C1 (stereo not drawn)	none
CC(=C1C(=O)c2ccccc2C1=O)N1CCN(Cc2ccccc2)CC1	none
C(=N\N(Cc1ccccc1)c1ccccc1)/c1cccnc1	TRPC4 inh -6
COc1ccc(CN2CCN(C(=O)c3ccc(F)cc3)CC2)c(OC)c1	TRPC4 inh -6
Cc1cccn2c(=O)c3cc(C(=O)NC4CCCCC4)c(=N)n(Cc4ccc(F)cc4)c3nc12	none
Nc1ccc(C(=O)N/N=C/c2cn(Cc3ccccc3F)c3ccccc23)cc1	TRPC4 potent 11
Cc1nc(S(=O)(=O)N2CCN(C3c4ccccc4-c4ccccc43)CC2)cn1C	none
COc1cc(CN2CCC(CO)(CCOc3ccccc3)CC2)cc(OC)c1	TRPC4 inh -5
CCc1ccccc1Nc1nc2ccccc2[nH]1	TRPC4 inh -5
Nc1[nH]n2c(=O)cc(-c3ccccc3)nc2c1N=Nc1ccc(S(N)(=O)=O)cc1	none
Cc1cccc(N2CCN(C(=O)c3ccc(N4CCCC4=O)cc3)CC2C)c1 (stereo not drawn)	none
CCOC(=O)c1cc(=O)n(Cc2ccccc2C)c2ccccc12	TRPC4 potent 15
O=C(Nc1ccc(F)c(F)c1)C1CCCN1S(=O)(=O)c1ccc(F)cc1 (stereo not drawn)	none
CCCOc1ccc(CSC2=NCCN2)cc1[N+](=O)[O-]	TRPC4 potent 12
O=c1c(N=Nc2ccc(O)cc2)c(-c2ccccc2)[nH]n1-c1ccc([N+](=O)[O-])cc1	none
CCN1/C(=C/C=C/C=C/c2sc3ccccc3[n+]2CC)Sc2ccccc21	none
CC(=O)n1cc([C@@H]2C=C(C(=O)NCc3ccccc3)O[C@H](OCc3ccc(CO)cc3)C2)c2ccccc21	TRPC4 potent 15
CCOC(=O)c1c[nH]c2c3c(ccc2c1=O)CCCC3	none
COc1ccccc1CC(=O)N1CCN(S(=O)(=O)c2ccccc2)CC1	TRPC4 potent 20
CCOc1ccc(N2C(=O)CC(N3CCN(C4CCc5ccccc5C4)CC3)C2=O)cc1 (stereo not drawn)	TRPC4 potent 14
c1ccc(CCN=C2CCCc3c2[nH]c2ccccc32)cc1	TRPC4 agonist 155
Cc1cccc(Nc2nc(N)c([N+](=O)[O-])c(NCc3ccco3)n2)c1	TRPC4 potent 10
COc1ccc(C2CC(=O)c3cnc(N4CCc5ccccc54)nc3C2)cc1OC (stereo not drawn)	none
COc1ccc(-c2nc(CS(=O)CC(=O)NCCCN3CC(C)CC(C)C3)c(C)o2)cc1OC (stereo not drawn)	TRPC4 agonist 104
CC(C)(C)C(=O)NC(=S)NNC(=O)c1ccc(-c2ccccc2)cc1	TRPC4 agonist 277
CN(C)CCOC(=O)c1sc2ccccc2c1Cl	TRPC4 agonist 92
O=C(NCc1ccccc1)C1=C[C@H](c2ccc3c(c2)OCO3)C[C@H](OCc2ccc(CO)cc2)O1	TRPC4 agonist 211, TRPC4 inh -6
Cn1ccc(NC(=O)Nc2cccc([N+](=O)[O-])c2)n1	none
CN(CCc1ccccn1)C(=O)Nc1ccc(Cl)cc1	none
COc1cccc(NC(=O)CN(C)C(=O)Cn2c(=O)oc3ccccc32)c1	none
CCCc1nc(SCC(=O)O)c2sc(=S)n(-c3ccccc3)c2n1	none
CN(C)CCN(C(=O)c1cccc2ccccc12)c1nc2cc3c(cc2s1)OCO3	TRPC4 agonist 73
CCOc1ccc([N+](=O)[O-])cc1CNC1CCCCCCC1	TRPC6 inhibitor -5.89
COc1ccc(CCN2CCCC(CN(C)C(=O)c3ccoc3)C2)cc1 (stereo not drawn)	TRPC4 potent 19
O=C(c1ccc(NC2=NC3CS(=O)(=O)CC3S2)cc1)N1CCN(c2ccc([N+](=O)[O-])cc2)CC1 (stereo not drawn)	none
CCn1cnc2cc(NCc3ccc(C)cc3)ccc21	none
CCC(C)(C)n1nnnc1C(c1cccnc1)N1CCC(Cc2ccccc2)CC1 (stereo not drawn)	TRPC4 inh -6
CCS(=O)(=O)N1Cc2ccccc2CC1C(=O)Nc1ccc(F)c(F)c1 (stereo not drawn)	none
